Here are results for 18 molecules from ChEMBL document CHEMBL4422701, “Jatrophane Diterpenoids from Euphorbia glomerulans” (J Nat Prod, 2019).

Assay [1] deals with NCI/ADR-RES. The assay is described as follows: Cytotoxicity in doxorubicin-resistant human MCF7/ADR cells assessed as reduction in cell viability incubated for 48 hrs by MTT assay. It counts as cell-based. In a few lines: (§1)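 Cells grown in RPMI-1640 with 10% heat-inactivated FBS at 37 °C, 5% CO2. Compounds were dissolved in DMSO and given as serial dilutions to cells seeded at 5 × 10^3 per well in log phase, for 48 h. MTT (5 mg/mL) was then added for 4 h, formazan dissolved in DMSO, and absorbance read at 570 nm.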
For orientation: Formazan colour is commonly taken as a measure of viable cells.

For assay [2], the system named is MCF7. Briefly: Cytotoxicity in human MCF7 cells assessed as reduction in cell viability incubated for 48 hrs by MTT assay. The assay is classed as cell-based. To be noted: MCF7, 48 h. In a few lines:
as §1

Broadly, the IC50 is the concentration at which inhibition is half-maximal. On to `C=C1[C@H](O)[C@H]2[C@@H](OC(=O)c3ccccc3)[C@](C)(OC(C)=O)C[C@]2(O)[C@H](OC(C)=O)[C@@H](C)/C=C/C(C)(C)C(=O)[C@H](OC(C)=O)[C@H]1OC(C)=O`, for which the half-maximal inhibitory concentration (IC50) in assay [1] and in assay [2] was greater than 100 µM in each case.
As to `C=C1[C@H](O)[C@H]2[C@@H](OC(=O)c3ccccc3)[C@](C)(O)C[C@]2(O)[C@H](OC(C)=O)[C@@H](C)/C=C/C(C)(C)C(=O)[C@H](OC(C)=O)[C@H]1OC(=O)c1ccccc1`, the IC50 in assay [1] and in assay [2] was greater than 100 µM throughout.
As for `C=C1[C@H](OC(C)=O)[C@H]2[C@@H](OC(=O)c3ccccc3)[C@](C)(O)C[C@]2(O)C(=O)[C@@H](C)/C=C/C(C)(C)C(=O)[C@H](OC(=O)C(C)C)[C@H]1OC(C)=O`, the IC50 in assay [1] and in assay [2] was greater than 100 µM each time.
With `C=C1[C@H](OC(C)=O)CC(=O)C(C)(C)/C=C/[C@H](C)C(=O)[C@@]2(OC(C)=O)C[C@H](C)[C@H](OC(=O)c3ccccc3)[C@@H]2[C@H]1OC(C)=O`, the values for the IC50 in assay [1] and in assay [2] were 39.3 µM and 51.1 µM, respectively.
Taken in the same sequence, the figures for `C=C1[C@H](OC(C)=O)CC(=O)C(C)(C)/C=C/[C@H](C)C(=O)[C@@]2(OC(C)=O)C[C@H](C)[C@H](OC(C)=O)[C@@H]2[C@H]1OC(=O)c1ccccc1` were greater than 100 µM and greater than 100 µM.
Taken in the same sequence, the figures for `C=C1[C@H](OC(C)=O)[C@H]2[C@@H](OC(=O)c3ccccc3)[C@](C)(OC(C)=O)C[C@]2(O)C(=O)[C@@H](C)/C=C/C(C)(C)C(=O)[C@H](OC(C)=O)[C@H]1OC(=O)C(C)C` were greater than 100 µM and greater than 100 µM.
Taken in the same sequence, the figures for `C=C1[C@H](OC(C)=O)[C@H]2[C@@H](OC(=O)c3ccccc3)[C@@H](C)C[C@]2(OC(C)=O)C(=O)[C@@H](C)/C=C/C(C)(C)C(=O)[C@H](O)[C@H]1OC(C)=O` were greater than 100 µM and greater than 100 µM.
Regarding `C=C1[C@H](OC(C)=O)[C@H]2[C@@H](OC(=O)c3ccccc3)[C@@H](C)C[C@]2(OC(C)=O)C(=O)[C@@H](C)/C=C/C(C)(C)C(=O)[C@H](OC(C)=O)[C@H]1OC(C)=O`, the IC50 in assay [1] and in assay [2] was greater than 100 µM in each case.
Turning to `C=C1[C@H](OC(=O)c2ccccc2)[C@H]2[C@@H](OC(C)=O)[C@@H](C)C[C@]2(OC(C)=O)C(=O)[C@@H](C)/C=C/C(C)(C)C(=O)[C@H](O)[C@H]1OC(C)=O`, the IC50 in assay [1] and in assay [2] was greater than 100 µM in each case.
Consider `C=C1[C@H](OC(=O)c2ccccc2)[C@H]2[C@@H](OC(C)=O)[C@@H](C)C[C@]2(OC(C)=O)C(=O)[C@@H](C)/C=C/C(C)(C)C(=O)[C@H](OC(=O)c2ccccc2)[C@H]1OC(C)=O`, for which the IC50 in assay [1] and in assay [2] was greater than 100 µM each time.
`C=C1[C@H](OC(=O)c2ccccc2)[C@@H](OC(C)=O)[C@@H](OC(C)=O)C(C)(C)/C=C/[C@H](C)C(=O)[C@@]2(OC(C)=O)C[C@H](C)[C@H](OC(=O)c3ccccc3)[C@@H]2[C@H]1OC(C)=O`: the IC50 in assay [1] and in assay [2] was greater than 100 µM in each case.
As for `C=C1[C@H](OC(C)=O)[C@H]2[C@@H](OC(=O)c3ccccc3)[C@@H](C)C[C@]2(OC(C)=O)C(=O)[C@@H](C)/C=C/C(C)(C)C(=O)[C@H](O)[C@H]1OC(=O)c1ccccc1`, the IC50 in assay [1] and in assay [2] was greater than 100 µM each time.
In the case of `C=C1[C@H](OC(C)=O)[C@H]2[C@@H](OC(=O)c3ccccc3)[C@](C)(O)C[C@]2(O)C(=O)[C@@H](C)/C=C/C(C)(C)C(=O)[C@H](OC(C)=O)[C@H]1OC(=O)c1ccccc1`, the IC50 in assay [1] and in assay [2] was greater than 100 µM in each case.
`C=C1[C@H](OC(C)=O)[C@H]2[C@@H](OC(=O)c3ccccc3)[C@](C)(OC(C)=O)C[C@]2(O)C(=O)[C@@H](C)/C=C/C(C)(C)C(=O)[C@H](OC(=O)C(C)C)[C@H]1OC(C)=O`: the values for the IC50 in assay [1] and in assay [2] were greater than 100 µM and 50.2 µM, respectively.
`C=C1[C@H](OC(C)=O)[C@H]2[C@@H](OC(=O)c3ccccc3)[C@@H](C)C[C@]2(O)C(=O)[C@@H](C)/C=C/C(C)(C)C(=O)[C@H](O)[C@H]1OC(C)=O`: the IC50 in assay [1] and in assay [2] was greater than 100 µM in each case.
As to `C=C1[C@H](OC(C)=O)[C@H]2[C@@H](OC(=O)c3ccccc3)[C@@H](C)C[C@]2(OC(C)=O)C(=O)[C@@H](C)/C=C/C(C)(C)C(=O)[C@H](OC(C)=O)[C@H]1OC(=O)c1ccccc1`, the IC50 in assay [1] and in assay [2] was greater than 100 µM throughout.
As to `C=C1[C@H](OC(C)=O)[C@H]2[C@@H](OC(=O)CC(C)=O)[C@@H](C)C[C@]2(O)C(=O)[C@@H](C)/C=C/C(C)(C)C(=O)[C@H](OC(C)=O)[C@H]1OC(=O)c1ccccc1`, the IC50 in assay [1] and in assay [2] was greater than 100 µM each time.
Regarding `COc1cccc2c1C(=O)c1c(O)c3c(c(O)c1C2=O)C[C@@](O)(C(=O)CO)C[C@@H]3O[C@H]1C[C@H](N)[C@H](O)[C@H](C)O1` [DOXORUBICIN], the IC50 in assay [1] came out at 64.8 µM.
